Experimental data from publication PMC6358549 (Molecular Metabolism, 2018).
Where two headings read alike, the source gives them in different places. No end group written: not given here.

Experiments:
[1] = general statement in the discussion, no reference given; cited from earlier work
rat GIPR = details: cited from earlier work
healthy human volunteers = details: cited from earlier work
hGIPR [2] = molecular target: T1, hGIPR (Homo sapiens, UniProt P48546); experiment: cAMP-response-element luciferase reporter gene assay, agonism at human GIPR; format: cell-based; details: Figure 5B
T1 sequence (P48546 22-466): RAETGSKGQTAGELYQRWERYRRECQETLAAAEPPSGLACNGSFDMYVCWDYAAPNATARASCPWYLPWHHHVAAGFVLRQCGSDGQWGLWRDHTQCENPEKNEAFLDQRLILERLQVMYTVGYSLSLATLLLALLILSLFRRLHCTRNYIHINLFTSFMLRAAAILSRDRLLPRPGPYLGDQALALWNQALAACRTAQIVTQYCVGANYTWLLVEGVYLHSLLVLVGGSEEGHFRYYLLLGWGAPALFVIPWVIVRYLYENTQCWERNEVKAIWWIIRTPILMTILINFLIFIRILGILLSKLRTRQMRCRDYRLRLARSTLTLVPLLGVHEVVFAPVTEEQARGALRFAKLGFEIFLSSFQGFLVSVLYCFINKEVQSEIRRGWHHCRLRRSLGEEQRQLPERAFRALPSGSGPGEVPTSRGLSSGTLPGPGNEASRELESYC

mGIPR = molecular target: T2, mGIPR (Mus musculus, UniProt Q0P543); experiment: cAMP-response-element luciferase reporter gene assay, agonism at mouse GIPR; format: cell-based; details: Figure 5D
T2 sequence (Q0P543 19-460): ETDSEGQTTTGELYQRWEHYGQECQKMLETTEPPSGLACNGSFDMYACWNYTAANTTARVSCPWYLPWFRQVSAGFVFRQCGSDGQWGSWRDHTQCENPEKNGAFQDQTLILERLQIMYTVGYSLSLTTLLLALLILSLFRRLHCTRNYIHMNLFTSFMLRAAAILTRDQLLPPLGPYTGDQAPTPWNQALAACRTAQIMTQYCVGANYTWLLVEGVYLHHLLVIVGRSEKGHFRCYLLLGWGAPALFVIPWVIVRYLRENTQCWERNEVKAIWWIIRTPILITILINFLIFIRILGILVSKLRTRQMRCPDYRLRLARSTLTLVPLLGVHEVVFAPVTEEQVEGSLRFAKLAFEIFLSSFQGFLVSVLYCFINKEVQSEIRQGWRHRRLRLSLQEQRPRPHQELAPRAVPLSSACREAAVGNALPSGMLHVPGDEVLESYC

hGIPR [3] = molecular target: T1, hGIPR; experiment: luciferase reporter gene assay, antagonism at human GIPR; format: cell-based; details: co-incubated with native GIP at its EC50; 1% ovalbumin; Figure 5A
How it was run: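 HEK293 or BHK cells overexpressing the human receptor with a CRE-linked firefly luciferase reporter were serum-deprived for 16 h. They were then incubated 5 h at 37 °C, 5% CO2 with native GIP at constant concentration plus serial dilutions of test compound. Luminescence was read after adding luciferase substrate. Each concentration was run in duplicate, and potency was fitted per experiment by non-linear three-parameter regression.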

mouse GLP-1R = molecular target: T3, mouse GLP-1R (Mus musculus, UniProt O35659); experiment: luciferase reporter gene assay, antagonism at mouse GLP-1R; format: cell-based; details: native hormone at EC90; Figure 5E
T3 sequence (O35659 22-463): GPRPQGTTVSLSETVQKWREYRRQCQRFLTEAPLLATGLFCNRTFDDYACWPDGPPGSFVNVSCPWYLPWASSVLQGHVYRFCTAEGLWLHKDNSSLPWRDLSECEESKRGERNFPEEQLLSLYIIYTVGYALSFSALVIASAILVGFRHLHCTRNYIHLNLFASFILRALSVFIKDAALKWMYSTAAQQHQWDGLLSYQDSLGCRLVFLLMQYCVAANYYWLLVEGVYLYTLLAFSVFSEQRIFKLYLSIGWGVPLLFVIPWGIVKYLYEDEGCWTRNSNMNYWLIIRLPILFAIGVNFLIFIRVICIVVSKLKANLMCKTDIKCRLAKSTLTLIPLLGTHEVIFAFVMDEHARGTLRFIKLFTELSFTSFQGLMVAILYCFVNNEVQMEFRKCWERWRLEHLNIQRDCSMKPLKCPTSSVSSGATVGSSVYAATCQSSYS

[4] = molecular target: mouse glucagon receptor (GcgR) (Mus musculus, UniProt Q61606); experiment: luciferase reporter gene assay, antagonism at mouse glucagon receptor; format: cell-based; details: native hormone at EC90; Figure 5
DIO mice = experiment: body weight change on chronic treatment of DIO mice; format: in vivo, mouse
[5] = aqueous solubility and aggregation; format: physicochemical; details: statement in the discussion, method not given

Chain of mouse glucagon receptor (GcgR) (Q61606 27-485): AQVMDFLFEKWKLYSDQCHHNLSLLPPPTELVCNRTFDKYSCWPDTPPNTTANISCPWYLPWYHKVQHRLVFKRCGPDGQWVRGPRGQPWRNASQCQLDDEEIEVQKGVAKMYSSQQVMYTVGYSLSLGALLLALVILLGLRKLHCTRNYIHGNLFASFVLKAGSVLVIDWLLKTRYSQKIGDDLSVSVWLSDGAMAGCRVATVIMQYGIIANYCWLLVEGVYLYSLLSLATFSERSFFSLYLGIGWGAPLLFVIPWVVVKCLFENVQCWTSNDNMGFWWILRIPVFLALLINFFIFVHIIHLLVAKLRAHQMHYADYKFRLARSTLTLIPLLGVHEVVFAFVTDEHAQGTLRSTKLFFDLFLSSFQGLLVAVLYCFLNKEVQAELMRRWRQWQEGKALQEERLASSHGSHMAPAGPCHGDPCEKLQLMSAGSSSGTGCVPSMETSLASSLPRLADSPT

## Native, full-length GIP: native, full-length GIP
[1]
  aggregation in liquid formulations: prone to aggregation
  aqueous solubility: limited aqueous solubility

## hGIP (3–30)-NH2: peptide-based GIPR antagonist from the literature (EGTFISDYSIAMDKIHQQDFVNWLLAQK-NH2; UniProt P09681 54-81, looked up, fragment)
Rat GIPR
  affinity for the rat GIPR relative to hGIPR: substantially reduced affinity
Healthy human volunteers
  insulinotropic response to GIP co-infusion: blocked a majority of the insulinotropic response

## hGIP(5–42) N^αAc K10[γEγE-C16] Arg18 [acyl GIPR antagonist]
hGIPR [2]
  partial agonism at hGIPR: did not exhibit any degree of partial agonism
mGIPR
  partial agonism at mGIPR: did not exhibit any degree of partial agonism
hGIPR [3]
  hGIPR antagonism: potent antagonism
Mouse GLP-1R
  cross-reactive antagonism to mouse GLP-1R: did not demonstrate any cross-reactive antagonism
[4]
  cross-reactive antagonism to mouse glucagon receptor (GcgR): did not demonstrate any cross-reactive antagonism
DIO mice; daily sc 300 nmol/kg or 1 μmol/kg for ten days, N = 8
  change in body weight relative to vehicle controls: did not cause any measurable change in body weight
[5]
  aqueous solubility: sufficient aqueous solubility

## liraglutide [reference compound]
DIO mice; daily sc liraglutide 10 nmol/kg, Figure 5H
  body weight lowered by: 10.9%
